# Screening data (PubChem)
# HCT116 PTEN-null – PTEN-deleted cell growth suppression; AID 827; viability, % at 10 µM; HCT116 PTEN-null viability, CellTiter-Glo, 60 h; hits give low values; hit rate 1.2% among 140,000;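 active = viability at or below a set limit, 4 SD under the median of all tested compounds, cut at about 3.7% in these data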;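 note: PTEN knockout HCT116 line with beta catenin targeted HCT116 as companion control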
# H69AR inhibit – growth inhibitors of human H69AR lung tumor cells; H69AR lung tumor viability, ATP luminescence, 72 h; hits give low values; viability, % at 10 µM; hit rate 6% among 85,000; AID 598;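 active = viability at or below 40%; inactive = viability above 40%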;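 note: multidrug resistant small cell line overexpressing MRP-1 efflux transporter; 100% = mean luminescence of untreated control wells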
# HUVEC prolif 384 – blocks proliferation of human endothelial cells; HUVEC proliferation, CellTiter-Glo luminescence, 72 h; hits give low values; viability, % at 10 µM (by protocol); hit rate 1.1% among 86,000; AID 648;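 active = viability at or below 30%; inactive = viability above 30%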;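 note: 100% = median luminescence of DMSO-only cell control wells on each plate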
# HCT116 bCat-KO – beta-catenin-lacking colon tumor cell growth suppression. HCT116 beta-catenin knockout viability, CellTiter-Glo, 60 h; hits give low values. viability, % at 10 µM. hit rate 1.5% among 140,000. AID 818;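 active = viability at or under a set limit, the compound median less 4 SD, cut at about 6% in these data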;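 note: 0% = Hyamine 1622 control at 20 µM and 100% = untreated cell control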
# Fibroblast inh – blocks proliferation of human lung fibroblasts | AID 719 | viability, % at 10 µM | hit rate 1.1% among 85,000 | LL 47 human lung fibroblast viability, ATP luminescence; hits give low values;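 active = viability at or below 50% in the single dose screen; inactive = viability above 50%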;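 note: compound exposure lasted 72 h before the ATP readout; 100% = median luminescence of untreated cell-only wells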
#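 Signal: luminescent ATP detection, CellTiter-Glo; assay system: LL 47 human lung fibroblasts; input: 1,150 cells/well; incubation: overnight cell rest, 72 h compound treatment at 37 °C; measure: % viability versus median cells-only luminescence; medium: IMEM growth medium with 15% fetal bovine serum; dosing: compound addition at 0.1% DMSO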
# Starred values were filed as active, the others as inactive; . = no result shown. The entries come from a sample that favours hits as a whole.
SMILES,HCT116 PTEN-null,H69AR inhibit,HUVEC prolif 384,HCT116 bCat-KO,Fibroblast inh
COC(=O)C1(C(F)(F)F)N=C2Sc3ccccc3N2C(N2CCOCC2)=N1 (stereo not given),17,94,99,4.7*,103
CCOC(=O)CSc1nnnn1-c1cc(OC)ccc1OC,110,90,84,103,93
CCn1c(SCC(=O)NC2CCCCC2)nc2c(c1=O)SC(C)C2 (stereo not given),91,39*,90,100,94
Cc1ccc(N(CC(=O)NCc2ccc(F)cc2)S(=O)(=O)c2cccs2)cc1,79,96,99,79,95
C=CCSc1nnc(-c2ccccc2NC(=O)CC)c(=O)[nH]1,94,.,95,91,99
N=c1c2c(-c3ccccc3)c(-c3ccccc3)n(Cc3ccco3)c2ncn1CCCn1ccnc1,2.1*,.,.,2.2*,.
Cc1ccc(S(=O)(=O)c2c(N)n(CCC(C)C)c3nc4ccccc4nc23)cc1,2.6*,92,65,8,95
N=c1c(C(=O)NCc2ccco2)cc2c(=O)n3ccccc3nc2n1Cc1ccc(Cl)cc1,11,26*,70,13,61
O=S(=O)(CCSc1nc2ccccc2o1)c1nc2ccccc2s1,3.5*,95,12*,5.1*,6.2*
CCOc1cccc(-c2nnc3sc(-c4cc(OC)c(OC)c(OC)c4)nn23)c1,27,19*,28*,33,58
Cn1c(C(C#N)C2=C(Cl)C(=O)N(c3ccccc3)C2=O)nc2ccccc21 (stereo not given),75,63,87,96,98
c1coc(CNc2nc(N3CCCCC3)nc3ccccc23)c1,29,5.3*,56,24,81
COc1ccc(OC)c(NC(=O)C2COc3ccccc3O2)c1 (stereo not given),95,69,87,96,102
COc1ccccc1N=C1SCC(=O)N1c1ccccc1OC,92,.,.,85,.
O=C(CCl)N1N=C(c2ccco2)CC1c1cccs1 (stereo not given),1.9*,.,.,3.2*,.
COc1ccc(C(=O)/C=C/c2ccc(OC)c(O)c2)c(F)c1,6,.,.,5.6*,.
Cc1ccc(-c2nn(CC(=O)NCCN3CCOCC3)c(=O)c3ccccc23)cc1,95,93,95,87,100
C=CCC(CC=C)(NC(=O)c1cccc(C)c1)c1ccccc1,88,.,.,89,.
O=c1cc(-c2c(F)c(F)c(F)c(F)c2F)oc2ccccc12,.,.,.,2.2*,.
C=CCn1c(=O)c2ccccc2n2c(Sc3nnnn3-c3ccccc3)nnc12,80,51,91,79,.
CCN(NC(=O)C(O)(c1ccccc1)c1ccccc1)C(=O)c1ccccc1,93,.,.,87,.
CCN1CCCC1CNC(=O)C1CCN(Cc2nc(-c3cccc(Br)c3)oc2C)CC1 (stereo not given),6,52,18*,4.7*,29*
Cc1ccc(NC(=O)CCC(=O)NNC(=O)COc2ccccc2)c(C)c1,104,.,.,96,.
COC(=O)c1ccc2c(=O)[nH]c(CN3c4ccccc4CC3C)nc2c1 (stereo not given),92,51,84,96,100
C#CCSc1nnc(-c2cccc3ccccc23)o1,.,21*,64,.,65
SMILES,HCT116 PTEN-null,H69AR inhibit,HUVEC prolif 384,HCT116 bCat-KO,Fibroblast inh
Cc1nnc2ccc(Oc3ccc(-c4ccccc4)cc3)nn12,66,81,89,62,103
CC(C)(C)C(=O)/C=C(N)/C=C/c1ccccc1,78,87,110,86,94
O=C(NC(=S)Nc1ccc(C(=O)N2CCOCC2)cc1)c1ccc([N+](=O)[O-])cc1,95,.,.,105,.
Cc1ccc(C(=O)N/C(=C\c2cccs2)C(=O)NC2CCCCC2)cc1,88,94,109,100,90
O=C(Nc1ccc2nc(-c3cccnc3)[nH]c2c1)C1CCCCC1,94,25*,75,96,103
COc1ccc(S(=O)(=O)N2CCCC(C(=O)NCc3ccco3)C2)cc1Cl (stereo not given),92,84,97,91,106
O=C(NCC1CCCO1)C1CCN(S(=O)(=O)Cc2ccccc2)CC1 (stereo not given),94,102,96,93,104
CCN(CC)CCNc1ccc(CO)c2sc3ccccc3c(=O)c12,1.9*,.,.,1.9*,.
CCOC(=O)c1cnc(-n2nc(C)cc2C)nc1NCc1ccccc1,15,2.4*,70,9,73
CCN(CC)c1ccc(/C=N/NC(=O)C(O)(c2ccccc2)c2ccccc2)o1,75,.,.,78,.
Cc1ccc(-c2nc3n(n2)Cc2ccccc2-3)cc1,78,67,84,69,87
Cc1cc(NC(=O)CSc2cn(CCNC(=O)c3ccc(Cl)cc3)c3ccccc23)no1,40,84,83,45,101
Cc1nc(CSc2nnc3scc(-c4ccc(Cl)cc4)n23)cs1,103,78,95,97,87
COCc1cc(=O)[nH]c(Nc2nc3ccc(C)cc3o2)n1,5,21*,39,7,5.2*
O=C(CSc1cccc2cccnc12)N1CCCC1,8,0.0*,64,8,18*
C=CCN(C(=O)CNC(=O)c1ccco1)C(C(=O)NC1CCCCC1)c1ccc(OC)cc1OC (stereo not given),87,68,94,89,94
CCOc1ccccc1NC(=O)c1nc[nH]c1C(=O)Nc1ccccc1OCC,81,56,75,85,81
COc1cc(/C=C2\CCc3ccccc3C2=O)cc(OC)c1OC,1.7*,.,.,2.0*,.
O=C1CN(c2nc(-c3ccccc3)c3cc(Cl)ccc3n2)c2ccccc2N1,49,.,.,51,.
COc1ccc(NC(=O)CC#N)cc1OC,97,105,95,95,94
CC1=C(C(=O)Nc2ccc([N+](=O)[O-])cc2)C(c2cccc(C(F)(F)F)c2)NC(=S)N1c1ccccc1 (stereo not given),1.9*,.,.,1.4*,.
O=C(/C=C/c1ccc([N+](=O)[O-])cc1)NCc1cccnc1,81,.,.,97,.
COc1ccc(S(=O)(=O)Nc2cc3c4c(oc3c3ccccc23)CC(C)(C)CC4=O)cc1,23,15*,69,39,100
COc1ccc(Br)cc1CNc1ccc(O)cc1,66,36*,88,83,100
CCC(C)NC(=O)CSc1nc2c(sc(=S)n2Cc2ccco2)c(=O)n1-c1ccccc1 (stereo not given),61,32*,82,67,94
O=C(CCCCCn1c(=S)[nH]c2cc3c(cc2c1=O)OCO3)N1CCN(C2CCCCC2)CC1,2.7*,2.2*,49,8,4.8*
Cc1cccc(N2CCc3c2nc2ccc(Br)cc2c3N)c1,40,22*,62,49,99
Clc1ccc(C2C3=C(Nc4ncnn42)c2ccccc2CC3)cc1 (stereo not given),38,13*,51,39,85
Cc1cccc(C=Nc2ccccc2C(N)=O)c1,24,23*,63,22,58
COc1ccc(/C=N/NC(=O)C(Cc2c[nH]c3ccccc23)NC(=O)OCC(C)C)cc1[N+](=O)[O-] (stereo not given),93,.,.,91,.
